Values after ≈ are worked out from the molar mass of the structure shown.

The source of these data is ChEMBL document CHEMBL1287747, “Highly active antimycobacterial derivatives of benzoxazine” (2010).

Common to all, as to type: functional
Experiment [1] relates to Mycobacterium kansasii. In words: Antimycobacterial activity against Mycobacterium kansasii 6509/96 after 14 days by microdilution method. The conditions noted are these: 6509/96, 336 h. A digest of the protocol:
(§1)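 Clinical isolate that, unlike the standard strain, is not isoniazid-resistant. Tested by dilution micromethod in Šula semisynthetic medium, with compounds added in DMSO at final 1000 down to 0.25 µmol/L in twofold steps. Löwenstein-Jensen plate used as inoculum sterility and growth control. Incubated at 37 °C and read at 14 and 21 days. MIC is the lowest concentration inhibiting growth.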

In experiment [2] the test system is Mycobacterium tuberculosis. In words: Antimycobacterial activity against Mycobacterium tuberculosis CNCTC My 331/88 after 14 days by microdilution method. The conditions noted are these: CNCTC My 331/88, 336 h. The method in brief:
(§2)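 Strains from the Czech National Collection of Type Cultures, tested by dilution micromethod in Šula semisynthetic medium. Incubated at 37 °C and read at 14 and 21 days. MIC is the lowest concentration inhibiting growth.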

For experiment [3], the system named is Mycobacterium kansasii. In words: Antimycobacterial activity against Mycobacterium kansasii CNCTC My 235/80 after 14 days by microdilution method. The conditions noted are these: CNCTC My 235/80, 336 h. A digest of the protocol: as §2
Experiment [4] has as its system Mycobacterium avium. Briefly: Antimycobacterial activity against Mycobacterium avium CNCTC My 330/88 after 21 days by microdilution method. The settings on record: CNCTC My 330/88, 504 h. The method in brief: as §2
The subject of experiment [5] is Mycobacterium avium. Briefly: Antimycobacterial activity against Mycobacterium avium CNCTC My 330/88 after 14 days by microdilution method. The settings on record: CNCTC My 330/88, 336 h. The method in brief: as §2
For experiment [6], the system named is Mycobacterium kansasii. Briefly: Antimycobacterial activity against Mycobacterium kansasii CNCTC My 235/80 after 21 days by microdilution method. The settings on record: CNCTC My 235/80, 504 h. A digest of the protocol: as §2
Experiment [7] has as its system Mycobacterium kansasii. Briefly: Antimycobacterial activity against Mycobacterium kansasii 6509/96 after 21 days by microdilution method. The conditions noted are these: 6509/96, 504 h. A digest of the protocol:
as §1

Experiment [8] has as its system Mycobacterium tuberculosis. Briefly: Antimycobacterial activity against Mycobacterium tuberculosis CNCTC My 331/88 after 21 days by microdilution method. The settings on record: CNCTC My 331/88, 504 h. A digest of the protocol: as §2

Take `Cc1ccc(-n2c(=S)oc3ccc(Br)cc3c2=S)cc1`: the MIC was determined as 4 µM (≈ 1.46 µg/mL) with Mycobacterium kansasii [1]; 0.5 µM (≈ 0.182 µg/mL) in experiment [2]; 4 µM (≈ 1.46 µg/mL) against Mycobacterium kansasii [3]; 30 µM (≈ 10.9 µg/mL) against Mycobacterium avium [4]; 15 µM (≈ 5.46 µg/mL) with Mycobacterium avium [5]; 4 µM (≈ 1.46 µg/mL) against Mycobacterium kansasii [6]. In addition, the minimal inhibitory concentration (MIC) in the experiment with Mycobacterium kansasii [7] stood at 4 µM (≈ 1.46 µg/mL); in experiment [8], 1 µM (≈ 0.364 µg/mL).

Regarding `Cc1ccc2c(=S)n(-c3ccc(C(C)C)cc3)c(=S)oc2c1`, the minimal inhibitory concentration (MIC) against Mycobacterium kansasii [1] amounted to 1 µM (≈ 0.327 µg/mL); in experiment [2] it was 0.5 µM (≈ 0.164 µg/mL); in the experiment with Mycobacterium kansasii [3] it was 2 µM (≈ 0.655 µg/mL); against Mycobacterium avium [4], 0.5 µM (≈ 0.164 µg/mL); with Mycobacterium avium [5] it was 0.5 µM (≈ 0.164 µg/mL); in the experiment with Mycobacterium kansasii [6] it was 4 µM (≈ 1.31 µg/mL). Besides, the MIC was 2 µM (≈ 0.655 µg/mL) against Mycobacterium kansasii [7] and 1 µM (≈ 0.327 µg/mL) in experiment [8].

On to `CCC(C)c1ccc(-n2c(=S)oc3ccc(Br)cc3c2=S)cc1` (stereo unspecified), for which the MIC is 2 µM (≈ 0.813 µg/mL) against Mycobacterium kansasii [1]; 1 µM (≈ 0.406 µg/mL) in experiment [2]; 4 µM (≈ 1.63 µg/mL) in the experiment with Mycobacterium kansasii [3]; 32 µM (≈ 13 µg/mL) with Mycobacterium avium [4]; 32 µM (≈ 13 µg/mL) in the experiment with Mycobacterium avium [5]; 8 µM (≈ 3.25 µg/mL) against Mycobacterium kansasii [6]. Further, the MIC against Mycobacterium kansasii [7] was 4 µM (≈ 1.63 µg/mL); in experiment [8] it was 2 µM (≈ 0.813 µg/mL).

On to `CCC(C)c1ccc(-n2c(=S)oc3ccc(Cl)cc3c2=S)cc1` (stereo unspecified), for which the minimal inhibitory concentration (MIC) turned out to be 4 µM (≈ 1.45 µg/mL) against Mycobacterium kansasii [1]; 1 µM (≈ 0.362 µg/mL) in experiment [2]; 8 µM (≈ 2.9 µg/mL) in the experiment on Mycobacterium kansasii [3]; 32 µM (≈ 11.6 µg/mL) in the experiment with Mycobacterium avium [4]; 16 µM (≈ 5.79 µg/mL) with Mycobacterium avium [5]; 16 µM (≈ 5.79 µg/mL) against Mycobacterium kansasii [6]. For the same molecule, the minimum inhibitory concentration (MIC) against Mycobacterium kansasii [7] came out at 8 µM (≈ 2.9 µg/mL); in experiment [8] it was 2 µM (≈ 0.724 µg/mL).

In the case of `CCC(C)c1ccc(-n2c(=S)oc3cc(Cl)ccc3c2=S)cc1` (stereo unspecified), the minimum inhibitory concentration (MIC) against Mycobacterium kansasii [1] came to 1 µM (≈ 0.362 µg/mL); in experiment [2], 1 µM (≈ 0.362 µg/mL); against Mycobacterium kansasii [3], 4 µM (≈ 1.45 µg/mL); against Mycobacterium avium [4], 8 µM (≈ 2.9 µg/mL); in the experiment on Mycobacterium avium [5] it was 4 µM (≈ 1.45 µg/mL); with Mycobacterium kansasii [6], 8 µM (≈ 2.9 µg/mL). In addition, the minimal inhibitory concentration (MIC) against Mycobacterium kansasii [7] worked out at 2 µM (≈ 0.724 µg/mL); in experiment [8] it was 1 µM (≈ 0.362 µg/mL).

In the case of `CCCCc1ccc(-n2c(=S)oc3ccc(Cl)cc3c2=S)cc1`, the minimal inhibitory concentration (MIC) was 8 µM (≈ 2.9 µg/mL) with Mycobacterium kansasii [1]; 2 µM (≈ 0.724 µg/mL) in experiment [2]; 8 µM (≈ 2.9 µg/mL) against Mycobacterium kansasii [3]; 16 µM (≈ 5.79 µg/mL) against Mycobacterium avium [4]; 8 µM (≈ 2.9 µg/mL) in the experiment with Mycobacterium avium [5]; 8 µM (≈ 2.9 µg/mL) with Mycobacterium kansasii [6]. Further, the minimal inhibitory concentration (MIC) with Mycobacterium kansasii [7] turned out to be 8 µM (≈ 2.9 µg/mL); in experiment [8], 4 µM (≈ 1.45 µg/mL).

On to `CC(C)c1ccc(-n2c(=O)oc3ccc(Br)cc3c2=O)cc1`, for which the minimal inhibitory concentration (MIC) with Mycobacterium kansasii [1] came to 4 µM (≈ 1.44 µg/mL); in experiment [2], 2 µM (≈ 0.72 µg/mL); in the experiment on Mycobacterium kansasii [3], 8 µM (≈ 2.88 µg/mL); with Mycobacterium avium [4], 16 µM (≈ 5.76 µg/mL); in the experiment on Mycobacterium avium [5] it was 8 µM (≈ 2.88 µg/mL); against Mycobacterium kansasii [6], 8 µM (≈ 2.88 µg/mL). Moreover, the MIC against Mycobacterium kansasii [7] is 8 µM (≈ 2.88 µg/mL); in experiment [8], 4 µM (≈ 1.44 µg/mL).

In the case of `CC(C)c1ccc(-n2c(=O)oc3ccc(Cl)cc3c2=O)cc1`, the MIC in the experiment on Mycobacterium kansasii [1] was 8 µM (≈ 2.53 µg/mL); in experiment [2] it was 4 µM (≈ 1.26 µg/mL); in the experiment on Mycobacterium kansasii [3] it was 8 µM (≈ 2.53 µg/mL); with Mycobacterium avium [4] it was 32 µM (≈ 10.1 µg/mL); against Mycobacterium avium [5] it was 32 µM (≈ 10.1 µg/mL); against Mycobacterium kansasii [6], 16 µM (≈ 5.05 µg/mL). Further, the values for the minimum inhibitory concentration (MIC) (with Mycobacterium kansasii [7]; in experiment [8]) were 16 µM (≈ 5.05 µg/mL) and 8 µM (≈ 2.53 µg/mL), respectively.

Take `CC(C)c1ccc(-n2c(=O)oc3cc(Cl)ccc3c2=O)cc1`: the MIC amounted to 8 µM (≈ 2.53 µg/mL) in the experiment on Mycobacterium kansasii [1]; 4 µM (≈ 1.26 µg/mL) in experiment [2]; 8 µM (≈ 2.53 µg/mL) against Mycobacterium kansasii [3]; 16 µM (≈ 5.05 µg/mL) in the experiment on Mycobacterium avium [4]; 8 µM (≈ 2.53 µg/mL) in the experiment with Mycobacterium avium [5]; 16 µM (≈ 5.05 µg/mL) against Mycobacterium kansasii [6]. Besides, the figures for the MIC (against Mycobacterium kansasii [7]; in experiment [8]) were 8 µM (≈ 2.53 µg/mL) and 4 µM (≈ 1.26 µg/mL), respectively.

Consider `CC(C)(C)c1ccc(-n2c(=S)oc3cc(Cl)ccc3c2=S)cc1`, for which the minimum inhibitory concentration (MIC) in the experiment on Mycobacterium kansasii [1] worked out at 2 µM (≈ 0.724 µg/mL); in experiment [2], 0.5 µM (≈ 0.181 µg/mL); against Mycobacterium kansasii [3], 2 µM (≈ 0.724 µg/mL); with Mycobacterium avium [4], 4 µM (≈ 1.45 µg/mL); in the experiment with Mycobacterium avium [5] it was 2 µM (≈ 0.724 µg/mL); in the experiment on Mycobacterium kansasii [6], 4 µM (≈ 1.45 µg/mL). For the same molecule, the minimal inhibitory concentration (MIC) with Mycobacterium kansasii [7] is 4 µM (≈ 1.45 µg/mL); in experiment [8], 0.5 µM (≈ 0.181 µg/mL).

With `CC(C)(C)c1ccc(-n2c(=S)oc3ccc(F)cc3c2=S)cc1`, the MIC came out at 4 µM (≈ 1.38 µg/mL) against Mycobacterium kansasii [1]; 0.5 µM (≈ 0.173 µg/mL) in experiment [2]; 8 µM (≈ 2.76 µg/mL) in the experiment with Mycobacterium kansasii [3]; 1 µM (≈ 0.345 µg/mL) in the experiment with Mycobacterium avium [4]; 0.5 µM (≈ 0.173 µg/mL) against Mycobacterium avium [5]; 8 µM (≈ 2.76 µg/mL) with Mycobacterium kansasii [6]. Further, the MIC came out at 8 µM (≈ 2.76 µg/mL) with Mycobacterium kansasii [7] and 0.5 µM (≈ 0.173 µg/mL) in experiment [8].

Turning to `CCc1ccc(-n2c(=O)oc3ccc(Cl)cc3c2=S)cc1`, the MIC in the experiment on Mycobacterium kansasii [1] is 4 µM (≈ 1.27 µg/mL); in experiment [2], 0.5 µM (≈ 0.159 µg/mL); in the experiment on Mycobacterium kansasii [3], 8 µM (≈ 2.54 µg/mL); against Mycobacterium avium [4], 16 µM (≈ 5.08 µg/mL); in the experiment with Mycobacterium avium [5] it was 16 µM (≈ 5.08 µg/mL); against Mycobacterium kansasii [6] it was 8 µM (≈ 2.54 µg/mL). Besides, the MIC against Mycobacterium kansasii [7] worked out at 4 µM (≈ 1.27 µg/mL); in experiment [8] it was 0.5 µM (≈ 0.159 µg/mL).
